# According to ChEMBL document CHEMBL1148256, “Synthesis of new fluoroquinolones and evaluation of their in vitro activity on Toxoplasma gondii and Plasmodium spp” (Bioorg Med Chem Lett, 2004):
# Legend:
# Plasmodium falciparum = assay: In vitro inhibitory activity against chloroquine-resistant Plasmodium falciparum NF54-R in blood; type: functional, organism-based
# MRC5 = assay: In vitro inhibitory activity on MRC5 fibroblast tissue cultures inoculated with virulent RH strain of Toxoplasma gondii; type: functional, cell-based; conditions: Homo sapiens
# In short: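 Confluent MRC5 fibroblast monolayers inoculated with 2000 fresh RH tachyzoites; compounds added at various concentrations after 4 h, then 72 h further incubation. Eight uninfected and eight drug-free control wells per plate. Cold-methanol-fixed cultures assayed by ELISA with peroxidase-labelled anti-SAG-1 monoclonal antibody, read at 405 nm against uninfected blank. IC50 from linear regression of OD versus log concentration.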
# Plasmodium yoelii yoelii = assay: In vitro inhibitory activity against hepatic stages of Plasmodium yoelii yoelii 265 BY; type: functional, organism-based
SMILES,IC50 (Plasmodium falciparum) [µM],IC50 (MRC5) [µM],IC50 (Plasmodium yoelii yoelii) [µM]
COc1c(N2CCNC(C)C2)c(F)cc2c(=O)c(C(=O)O)cn(C3CC3)c12 (stereo not drawn) [GATIFLOXACIN],29,12.7,–
COc1c(N2C[C@@H]3CCCN[C@@H]3C2)c(F)cc2c(=O)c(C(=O)O)cn(C3CC3)c12 [MOXIFLOXACIN],45,10.9,–
N[C@@H]1[C@H]2CN(c3nc4c(cc3F)c(=O)c(C(=O)O)cn4C3CC3)C[C@@H]12 [TROVAFLOXACIN4],–,1.68,–
N[C@@H]1[C@H]2CN(c3nc4c(cc3F)c(=O)c(C(=O)O)cn4-c3ccc(F)cc3F)C[C@@H]12 [TROVAFLOXACIN],22,0.96,74
